From ChEMBL document CHEMBL5380804, “Discovery of 2-(3-Benzamidopropanamido)thiazole-5-carboxylate Inhibitors of the Kinesin HSET (KIFC1) and the Development of Cellular Target Engagement Probes” (J Med Chem, 2023) come the findings set out here.

For assay [1], the target named is T1, Kinesin-like protein KIFC1 (Homo sapiens, UniProt Q9BW19).
T1 sequence (Q9BW19 whole entry): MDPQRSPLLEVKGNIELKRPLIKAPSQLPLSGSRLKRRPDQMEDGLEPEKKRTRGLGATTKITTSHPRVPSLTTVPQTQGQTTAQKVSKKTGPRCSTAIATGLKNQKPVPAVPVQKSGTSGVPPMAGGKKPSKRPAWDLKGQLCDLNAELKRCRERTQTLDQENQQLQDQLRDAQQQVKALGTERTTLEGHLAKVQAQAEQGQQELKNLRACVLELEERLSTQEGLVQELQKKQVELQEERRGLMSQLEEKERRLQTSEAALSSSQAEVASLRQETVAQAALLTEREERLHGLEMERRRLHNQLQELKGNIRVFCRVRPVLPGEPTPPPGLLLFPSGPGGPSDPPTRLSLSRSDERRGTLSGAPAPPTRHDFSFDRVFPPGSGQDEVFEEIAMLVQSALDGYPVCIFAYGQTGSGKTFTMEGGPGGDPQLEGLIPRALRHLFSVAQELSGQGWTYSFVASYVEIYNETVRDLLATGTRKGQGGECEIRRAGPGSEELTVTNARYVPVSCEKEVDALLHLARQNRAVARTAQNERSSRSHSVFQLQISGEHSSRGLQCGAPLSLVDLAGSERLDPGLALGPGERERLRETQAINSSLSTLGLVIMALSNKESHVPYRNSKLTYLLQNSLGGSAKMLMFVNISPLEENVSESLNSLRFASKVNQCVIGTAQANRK
The assay is described as follows: Binding affinity to N-terminal His-tagged full length recombinant human HSET assessed as dissociation constant incubated for 3 hrs in presence of 7 ug/ml of microtubules by fluorescence polarization assay. In short, it runs like this: (§1)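 Full-length human N-His HSET titrated from 2000 to 0.5 nM. Preincubated 10 min with paclitaxel-stabilized preformed microtubules or reconstitution buffer, then added to 2.5 nM sulfoCy5 probe. Buffer: 20 mM HEPES pH 7.5, 200 mM NaCl, 10 mM MgCl2, 1 mM TCEP, 0.1 mM Triton X-100, 5% glycerol.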
Background: Fluorescence polarisation rises when a labelled molecule tumbles more slowly, as on binding a larger partner.

The target of assay [2] is T1, Kinesin-like protein KIFC1. Put plainly: Binding affinity to N-terminal His-tagged full length recombinant human HSET assessed as dissociation constant incubated for 3 hrs in presence of 70 ug/ml of microtubules by fluorescence polarization assay. In short, it runs like this:
as §1

In assay [3] the target is T2, Kinesin-like protein KIFC1 (Homo sapiens) (UniProt Q9BW19).
T2 sequence (whole entry): T1 sequence (Q9BW19 whole entry)
Put plainly: Displacement of CCT369834 probe from HSET in human DLD-1 cells assessed as decrease in localization of CCT369834 probe at 0.1 to 10 uM incubated for 45 mins by Alexa-488 fluorophore staining immunofluorescence analysis. Format: cell-based. The conditions noted are these: dose 0.1-10 µM. In short, it runs like this:
(§2)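 Target engagement in DLD1 4N cells, with HSET-knockout DLD1 as negative control. Cells pretreated 2 h with 8 μM pro-TAME, then given 3 μM TCO probe alone or with competitor plus 8 μM MG-132 in 1% FBS medium for 45 min. Washed, PFA-fixed, then 400 nM tetrazine-Cy5 for 10 min. Stained for pericentrin, KIFC1 and DAPI, followed by confocal 3D segmentation of mitotic poles. Cy5/KIFC1 pole intensity ratio, with KO signal subtracted, normalized to probe-alone control; n > 100 cells per replicate, two replicates per concentration.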

Assay [4] deals with T2, Kinesin-like protein KIFC1 (Homo sapiens). The assay is described as follows: Displacement of CCT369834 probe from HSET in human DLD-1 cells assessed as decrease in localization of CCT369834 probe at 0.1 to 10 uM incubated for 45 mins by TZ-Cy5 staining immunofluorescence analysis. To be noted: dose 0.1-10 µM. It is filed as cell-based. In short, it runs like this: as §2

For assay [5] the target is unchanged. The assay is described as follows: Displacement of CCT369834 probe from HSET in human DLD-1 cells assessed as decrease in localization of CCT369834 probe at 0.1 to 10 uM incubated for 45 mins by DAPI staining immunofluorescence analysis. Format: cell-based. To be noted: dose 0.1-10 µM. In short, it runs like this: as §2
The target of assay [6] is T1, Kinesin-like protein KIFC1. The assay is described as follows: Displacement of FP-Probe from N-terminal His-tagged full length recombinant human HSET incubated for 2 hrs by fluorescence polarization based competitive binding assay. In short, it runs like this:
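Competitive FP assay with 400 nM full-length human N-His HSET and 2.5 nM sulfoCy5 probe in 20 mM HEPES pH 7.5, 200 mM NaCl, 10 mM MgCl2, 1 mM TCEP, 0.1 mM Triton X-100, 5% glycerol. 11-point compound series from 100 to 0.001 μM final.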

Assay [7] addresses T2, Kinesin-like protein KIFC1 (Homo sapiens). Put plainly: Inhibition of N-terminal His-tagged full length recombinant human HSET assessed as inhibition of microtubule-stimulated ATPase activity incubated for 10 mins in presence of ultra-ATP by ADP-Glo kinase assay relative to control.
The target is the same in assay [8]. The assay is described as follows: Binding affinity to HSET in human DLD-1 assessed as fold increase in signal at 3 uM incubated for 45 mins by Alexa-488 fluorophore staining immunofluorescence analysis. Format: cell-based. In short, it runs like this:
(§3)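 DLD1 4N cells and CRISPR HSET-knockout DLD1 cells pretreated 2 h with 8 μM pro-TAME, then 45 min with 3 μM TCO click probe plus 8 μM MG-132 in DMEM/1% FBS. After washes, fixed in 4% PFA and reacted with 400 nM tetrazine-Cy5 for 10 min at room temperature. Stained for pericentrin, KIFC1 (Alexa-488) and DAPI; confocal 40× imaging; signal expressed relative to tetrazine-Cy5 alone.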

The target is the same in assay [9]. The assay is described as follows: Binding affinity to HSET in human DLD-1 with HSET knockout assessed as fold increase in signal at 3 uM incubated for 45 mins by Alexa-488 fluorophore staining immunofluorescence analysis. Format: cell-based. In short, it runs like this:
as §3

What is called Kd is the concentration at which binding is half-saturated. Turning to `CCCOC(=O)c1sc(NC(=O)C[C@H](CCCNC(=O)CCCCC[N+]2=C(/C=C/C=C/C=C3/N(C)c4ccc(S(=O)(=O)O)cc4C3(C)C)C(C)(C)c3cc(S(=O)(=O)O)ccc32)NC(=O)c2cccc(-c3noc(C)n3)c2)nc1C`, the figures for the Kd in assay [1] and in [2] were 315 nM and 332 nM, respectively. As for `CCCOC(=O)c1sc(NC(=O)C[C@H](CCCN(C)C)NC(=O)c2cccc(-c3noc(C)n3)c2)nc1C`, the Activity result in [3], in assay [4] and in assay [5] was “Dose-Dependent Effect” each time. A word on the IC50: it is the concentration needed to halve the response being measured. Consider `CCOC(=O)c1sc(NC(=O)CCNC(=O)c2cccc(-c3noc(C)n3)c2)nc1C`, for which the IC50 in assay [6] stood at 109 nM. As usually defined, the inhibition is the relative decrease from the control value, in per cent. Take `CCOC(=O)c1sc(NC(=O)CCNC(=O)c2ccccc2)nc1C`: in [7], the inhibition came out at 47%.

Turning to `CCOC(=O)c1sc(NC(=O)CCNC(=O)C2CCCC(C)C2)nc1C` (stereo not given), the inhibition in assay [7] is 47%.

For `CCCOC(=O)c1sc(NC(=O)C[C@H](CCCN(C)CC#CCNC(=O)O[C@@H]2CC/C=C/CCC2)NC(=O)c2cccc(-c3noc(C)n3)c2)nc1C`, the fold change (FC) came to 14 in [8] and 7 in assay [9].
